Measured values taken from ChEMBL document CHEMBL1140407, “Design and synthesis of tricyclic corticotropin-releasing factor-1 antagonists” (J Med Chem, 2005).

The compounds below were run against T1, Corticotropin-releasing factor receptor 1 (Homo sapiens, UniProt P34998) (assay: In vitro inhibition of CRF-stimulated cAMP production in cell membranes expressing human CRF1 receptor). Conditions: in the assay text read “whole cells” for “cell membranes”.
T1 sequence (P34998 whole entry): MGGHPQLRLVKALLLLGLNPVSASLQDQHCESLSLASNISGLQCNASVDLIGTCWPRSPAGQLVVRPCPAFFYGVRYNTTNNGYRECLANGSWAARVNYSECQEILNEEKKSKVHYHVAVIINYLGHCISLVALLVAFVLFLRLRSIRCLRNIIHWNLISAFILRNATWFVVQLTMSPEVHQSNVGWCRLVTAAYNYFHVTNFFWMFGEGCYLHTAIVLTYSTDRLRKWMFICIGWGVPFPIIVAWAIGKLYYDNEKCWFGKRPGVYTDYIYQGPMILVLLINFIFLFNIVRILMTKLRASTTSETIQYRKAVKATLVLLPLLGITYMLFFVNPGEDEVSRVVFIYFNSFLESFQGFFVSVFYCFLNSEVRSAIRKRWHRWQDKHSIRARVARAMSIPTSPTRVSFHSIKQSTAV
Type: functional, cell-based
Summary of the method: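 Live whole L-hCRF1 cells (LtK- cells expressing human CRF1 receptor) were plated at 100 000 cells/well the day before and washed with DPBS. Buffer was DMEM without phenol red with 1 mM IBMX. CRF plus antagonist at various concentrations were added for 30 min at 37 °C in 5% CO2. Total cAMP was read by chemiluminescent immunoassay and IC50 was obtained by nonlinear curve fitting.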

IC50	SMILES
79.4 nM	CC[C@H]1Cn2nc(-c3ccc(Cl)cc3Cl)c3nc(C)cc(c32)N1CC1CC1

These compounds were tested against T1, Corticotropin-releasing factor receptor 1 (assay: Binding affinity for human corticotropin releasing factor receptor 1 expressed in LtK- cells using [125I]sauvagine). Conditions: not given.
Type: cell-based
Summary of the method: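 Buffer: DPBS with 10 mM MgCl2 and 2 mM EGTA, pH 7.4. Competitor 10 pM to 1 µM, run in duplicate, 2 h at room temperature. Bound ligand separated by vacuum filtration and counted by gamma counter. Nonspecific binding taken with excess unlabeled sauvagine. Ki from nonlinear curve fitting.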

SMILES	Ki
CC[C@H]1Cn2nc(-c3ccc(Cl)cc3C)c3nc(C)cc(c32)N1CC1CC1	7.94 nM
CC[C@H]1Cn2nc(-c3ccc(Cl)cc3C(F)(F)F)c3nc(C)cc(c32)N1CC1CC1	20 nM
CC[C@H]1Cn2nc(-c3ccc(C)cc3Cl)c3nc(C)cc(c32)N1CC1CC1	6.31 nM
CC[C@H]1Cn2nc(-c3ccc(Cl)cc3Cl)c3nc(C)cc(c32)N1CC(C)C	15.8 nM
CC[C@H]1Cn2nc(-c3ccc(Cl)cc3Cl)c3nc(C)cc(c32)N1CC	63.1 nM
CC[C@H]1Cn2nc(-c3ccc(OC)cc3C)c3nc(C)cc(c32)N1CC1CC1	10 nM
CC[C@H]1Cn2nc(-c3ccc(C(=O)OC)cc3Cl)c3nc(C)cc(c32)N1CC1CC1	158 nM
CC[C@H]1Cn2nc(-c3ccc(Cl)cc3Cl)c3nc(C)cc(c32)N1CCOC	50.1 nM
CC[C@H]1Cn2nc(-c3ccc(OC)cc3Cl)c3nc(C)cc(c32)N1CC1CC1	3.98 nM
CCCN1c2cc(C)nc3c(-c4ccc(Cl)cc4Cl)nn(c23)C[C@@H]1CC	31.6 nM
Cc1cc2c3c(n1)c(-c1ccc(Cl)cc1Cl)nn3CCN2C(C)C	79.4 nM
CC[C@H]1Cn2nc(-c3ccc(Cl)cc3Cl)c3nc(C)cc(c32)N1Cc1ccccc1	158 nM
CC[C@H]1Cn2nc(-c3ccc(OC)cc3C(F)(F)F)c3nc(C)cc(c32)N1CC1CC1	7.94 nM
CCC[C@H]1Cn2nc(-c3ccc(Cl)cc3Cl)c3nc(C)cc(c32)N1CC1CC1	3.98 nM
CC[C@H]1Cn2nc(-c3ccc(C)cc3C)c3nc(C)cc(c32)N1CC1CC1	12.6 nM
CCC(CC)N1CCn2nc(-c3ccc(Cl)cc3Cl)c3nc(C)cc1c32	3.98 nM

The next lines start with the values.

Ki	SMILES
5.01 nM	CCCC(CCC)N1CCn2nc(-c3ccc(Cl)cc3Cl)c3nc(C)cc1c32
3.98 nM	CC[C@H]1Cn2nc(-c3ccc(C(F)(F)F)cc3Cl)c3nc(C)cc(c32)N1CC1CC1
5.01 nM	CCCCC(CCCC)N1CCn2nc(-c3ccc(Cl)cc3Cl)c3nc(C)cc1c32
7.94 nM	Cc1cc2c3c(n1)c(-c1ccc(Cl)cc1Cl)nn3C[C@H](C)N2CC1CC1
126 nM	CC[C@@H]1Cn2nc(-c3ccc(Cl)cc3Cl)c3nc(C)cc(c32)N1CC1CC1
794 nM	CC[C@H]1Cn2nc(-c3ccc(Cl)cc3Cl)c3nc(C)cc(c32)N1
7.94 nM	CC[C@H]1Cn2nc(-c3ccc(C(C)C)cc3C(F)(F)F)c3nc(C)cc(c32)N1CC1CC1
12.6 nM	CC[C@H]1Cn2nc(-c3ccc(F)cc3Cl)c3nc(C)cc(c32)N1CC1CC1
6.31 nM	CCCCN1c2cc(C)nc3c(-c4ccc(Cl)cc4Cl)nn(c23)C[C@@H]1CC
158 nM	Cc1cc2c3c(n1)c(-c1ccc(Cl)cc1Cl)nn3CCN2C1CCCCC1
10 nM	Cc1cc2c3c(n1)c(-c1ccc(Cl)cc1Cl)nn3C[C@H](c1ccccc1)N2CC1CC1
25.1 nM	CC[C@H]1Cn2nc(-c3ccc(Cl)cc3OC)c3nc(C)cc(c32)N1CC1CC1
7.94 nM	CC[C@H]1Cn2nc(-c3ccc(C(F)(F)F)cc3C(F)(F)F)c3nc(C)cc(c32)N1CC1CC1
79.4 nM	Cc1cc2c3c(n1)c(-c1ccc(Cl)cc1Cl)nn3CCN2CC1CC1
398 nM	Cc1cc2c3c(n1)c(-c1ccc(Cl)cc1Cl)nn3CCN2CC(C)C
5.01 nM	Cc1cc2c3c(n1)c(-c1ccc(Cl)cc1Cl)nn3C[C@H](C(C)C)N2CC1CC1
20 nM	CC[C@H]1Cn2nc(-c3ccc(Cl)cc3Cl)c3nc(C)cc(c32)N1CC1CCC1
50.1 nM	CC[C@H]1Cn2nc(-c3ccc(Cl)cc3F)c3nc(C)cc(c32)N1CC1CC1
63.1 nM	CCC(COC)N1CCn2nc(-c3ccc(Cl)cc3Cl)c3nc(C)cc1c32 (centres undefined)
1.58 nM	CCCN(CC1CC1)c1cc(C)nc2c(-c3ccc(Cl)cc3Cl)nn(C)c12
2.51 nM	CCCCN(CC)c1nc(C)nc2c1c(C)c(C)n2-c1c(C)cc(C)cc1C [ANTALARMIN]

Species on record: Rattus norvegicus
Assay: In vitro Inhibition of CRF-stimulated ACTH release in rat anterior pituitary cells, upon 9 min incubation at 37 degree C
Type: functional, cell-based
Conditions: Pituitary gland cell, 4 h, in the assay text read “4 h incubation” for “9 min incubation”
Summary of the method: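 Pituitaries from 7-week-old female Sprague Dawley rats digested with collagenase (1.5 h, 37 °C), then neuraminidase (9 min, 37 °C). Cells cultured 2-3 days in 3% FCS/BBM-T at 40,000 cells/well. Antagonist (1 pM to 1 µM) added with 0.5 nM r/hCRF in BBM-T for 4 h at 37 °C. Medium ACTH measured by RIA.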

IC50	SMILES
126 nM	CC[C@H]1Cn2nc(-c3ccc(Cl)cc3Cl)c3nc(C)cc(c32)N1CC1CC1
